Measured values of several laboratories.
Compare with care: the assays were run in different laboratories.
BTK: Tyrosine-protein kinase BTK (BTK, Homo sapiens, UniProt Q06187)

SMILES	target	assay	conditions	quantity	result
Cc1cc(O)c(-c2ccc([C@@H](C)CN(C)C)cc2)c2c1[nH]c(=O)c1sccc12	[Pyruvate dehydrogenase (acetyl-transferring)] kinase isozyme 1, mitochondrial (PDK1, Homo sapiens, UniProt Q15118)	enzyme activity, inhibitor	0.1 µM, lysate	inhibition	-15.2%
CN(C)CCOC(=O)COc1ccc(Cl)cc1	D(4) dopamine receptor (DRD4, Homo sapiens, UniProt P21917)	ligand displacement, radioligand	1 µM, cell membranes	inhibition	-12.4%
C#Cc1cc(-c2cc(Nc3nc(N[C@@H](C)c4ccc(F)cn4)ncc3Cl)n[nH]2)ccc1C=O	Mitogen-activated protein kinase kinase kinase 19 (MAP3K19, Homo sapiens, UniProt Q56UN5)	enzyme activity, inhibitor	0.2 µM	inhibition	3.1%
Cc1nc(Nc2ncc(C(=O)Nc3c(C)cccc3Cl)s2)cc(N2CCCCC2)n1	BTK	enzyme activity, inhibitor, mobility shift	1 nM	inhibition	56%
CCCCC(=O)Nc1ccc(-c2ccc3ncn(CCC)c(=O)c3c2)cn1	Mast/stem cell growth factor receptor Kit (KIT, Homo sapiens, UniProt P10721, V559D)	binding, competition with immobilised ligand	0.5 µM	remaining binding	99%
N#Cc1ccc(NC(=O)Nc2ccccc2)cc1	Atypical kinase COQ8A, mitochondrial (COQ8A, Homo sapiens, UniProt Q8NI60)	cell-free assay, competition with immobilised ligand	25 µM	remaining binding	96%
C1=C/COCc2cc(ccc2OCCN2CCCC2)Nc2nccc(n2)-c2cccc(c2)COC/1	Serine/threonine-protein kinase Nek11 (NEK11, Homo sapiens, UniProt Q8NG66)	binding	0.1 µM	remaining binding	95%
Cc1cc(-c2ccnc3[nH]cc(F)c23)cc(F)c1[C@@]1(O)[C@H](C)CN(C(=O)CN)C[C@@H]1C	RAC-beta serine/threonine-protein kinase (AKT2, Homo sapiens, UniProt P31751)	enzyme activity, inhibitor	0.1 µM	remaining activity	113%
O=C(COc1ccc(Cl)c(F)c1)NC12CC(NC(=O)c3cnc(C(F)F)cn3)(C1)C2	Translation initiation factor eIF2B subunit beta/Translation initiation factor eIF2B subunit delta (Homo sapiens, UniProt P49770+Q9UI10)	ligand displacement, TR-FRET	100 µM	inhibition	100%
Cc1nc(Nc2ncc(C(=O)Nc3c(C)cccc3Cl)s2)cc(N2CC[C@@H](O)C2)n1	BTK	enzyme activity, inhibitor, mobility shift	1 nM	inhibition	74%
COc1ccc2oc(-c3ccc4nc(N)oc4c3)c/c(=N\c3ccccc3NC(=O)CCN)c2c1	Casein kinase II subunit alpha (CSNK2A1, Homo sapiens, UniProt P68400)	binding	1 µM	remaining binding	106%
[2H]c1cc(C)c(NC(=O)c2cnc(Nc3cc(N4CC[C@@H](N)C4)nc(C)n3)s2)c(Cl)c1	BTK	enzyme activity, inhibitor, mobility shift	1 nM	inhibition	52%
NC/C(=C\F)COc1cccc(Cn2c(=S)[nH]c(=O)c3[nH]cnc32)c1	D(4) dopamine receptor (DRD4, Homo sapiens, UniProt P21917, del265-296)	ligand displacement, radioligand	10 µM	inhibition	< 50%
[2H]c1cc(C)c(NC(=O)c2cnc(Nc3cc(N4CCCCC4)nc(C)n3)s2)c(Cl)c1	BTK	enzyme activity, inhibitor, mobility shift	1 nM	inhibition	90%
C[C@H](NC(=O)C(=O)Nc1ccccc1C(C)(C)C)C(=O)N[C@@H](CC(=O)O)C(=O)COc1c(F)c(F)cc(F)c1F	Caspase-8 (CASP8, Homo sapiens, UniProt Q14790)	enzyme activity, inhibitor		kinact/KI	2.74e+06 M⁻¹ s⁻¹
